Where two headings read alike, the source gives them in different places.
What was measured:
[1] = cited from earlier work
[2] = cited from earlier work; remark: listed apart in the source
[3] = format: in vivo, human; details: for Tmax / concentration at 2 h / half-life: human, po; for AUC0-t: single oral tablet 4/1.25 mg, fasting, mean ± SD
Method in brief: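 Ten healthy Chinese volunteers, fasted at least 10 h overnight, took one oral ACE-inhibitor/diuretic combination tablet (4 mg/1.25 mg) with 240 mL warm water. Blood was drawn into two K2EDTA tubes pre-dose and at 0.25–48 h. One tube was spun (3000 rpm, 10 min) for plasma and the other kept as whole blood, both stored at −80 °C. Parent drugs were extracted by acetonitrile precipitation and the metabolite by 14% perchloric acid, then measured by LC-MS/MS against internal standard. AUC0-t ran to 6 h for the ACE inhibitor and to 48 h otherwise.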

[4] = whole blood, dose 1.5 mg, indapamide sustained-release tablets, ref 11
[5] = whole blood, dose 1.5 mg, indapamide sustained-release tablets, ref 21

Row | Tmax ([3]; plasma) | concentration at 2 h ([3]; plasma) | half-life ([3]; plasma) | Tmax ([3]; whole blood) | concentration at 2 h ([3]; whole blood) | half-life ([3]; whole blood) | Structure (SMILES) | Cmax ([1]; plasma, dose 4 mg, ref 22) | Tmax ([1]; plasma, dose 4 mg, ref 22) | Cmax ([1]; plasma, dose 4 mg, ref 24) | Tmax ([1]; plasma, dose 4 mg, ref 24) | AUC0-t ([1]; plasma, dose 4 mg, t = 120 h) | other results
1 | 1.8 ± 0.8 h | 5.32 ng/mL | 13.4 ± 2.4 h | 1.6 ± 0.6 h | 14.9 ng/mL | 13.5 ± 1.6 h | CC1Cc2ccccc2N1NC(=O)c1ccc(Cl)c(S(N)(=O)=O)c1 (stereo not shown) [Indapamide, indapamide] |  |  |  |  |  | Tmax ([1]; whole blood, dose 1.25 mg): 2.4 ± 1.1 h; AUC0-t ([1]; whole blood, dose 1.25 mg, t = 96 h): 1152 ± 429 ng·h/mL; Cmax [1, 4]: 43.6 ± 16.1 ng/mL; Tmax [1, 4]: 10.3 ± 5.3 h; Cmax [1, 5]: 41.1 ± 7.6 ng/mL; Tmax [1, 5]: 8.0 ± 3.0 h; AUC0-t ([1]; whole blood, dose 1.5 mg, indapamide sustained-release tablets, t = 96 h, ref 11): 1318 ± 303 ng·h/mL; AUC0-t ([1]; whole blood, dose 1.5 mg, indapamide sustained-release tablets, t = 96 h, ref 21): 1268 ± 279 ng·h/mL; Binding to the red blood cell [2]: high binding to the red blood cell; AUC0-t ([3]; whole blood, t = 48 h): 882 ± 126 ng·h/mL
2 | 0.65 ± 0.1 h | 11.1 ng/mL | 0.96 ± 0.3 h | 0.7 ± 0.2 h | 7.35 ng/mL | 1.11 ± 0.4 h | CCC[C@H](N[C@@H](C)C(=O)N1[C@H](C(=O)O)C[C@@H]2CCCC[C@@H]21)C(=O)OCC [Perindopril, perindopril] | 63.9 ± 18.0 ng/mL | 0.66 ± 0.2 h | 72 ± 20 ng/mL | 0.75 h | 106 ± 32 ng·h/mL | Cmax ([1]; plasma, dose 4 mg, ref 16): 36.5 ± 11.4 ng/mL; Tmax ([1]; plasma, dose 4 mg, ref 16): 0.66 ± 0.2 h; AUC0-t ([1]; plasma, dose 4 mg, t = 5 h): 70.3 ± 14.4 ng·h/mL; AUC0-t ([1]; plasma, dose 4 mg, t = 96 h): 41.7 ± 10.0 ng·h/mL; Binding in blood [2]: bind mainly to plasma protein in blood; AUC0-t ([3]; plasma, t = 6 h): 51.4 ± 12.8 ng·h/mL
3 | 6.4 ± 1.3 h | 2.49 ng/mL | 17 ± 6.5 h | 5.8 ± 1.1 h | 1.31 ng/mL | 18.2 ± 7.3 h | CCC[C@H](N[C@@H](C)C(=O)N1[C@H](C(=O)O)C[C@@H]2CCCC[C@@H]21)C(=O)O [Perindoprilat, perindoprilat] | 5.91 ± 2.9 ng/mL | 6.3 ± 1.2 h | 4.9 ± 2.7 ng/mL | 6 h | 191 ± 76 ng·h/mL | Cmax ([1]; plasma, dose 4 mg, one significant digit): 5 ± 2 ng/mL; Tmax ([1]; plasma, dose 4 mg, ref 23): 4.3 ± 2.9 h; AUC0-t ([1]; plasma, dose 4 mg, t = 72 h, ref 22): 111 ± 18.4 ng·h/mL; AUC0-t ([1]; plasma, dose 4 mg, t = 72 h, ref 23): 92 ± 30 ng·h/mL; AUC0-t ([3]; plasma, t = 48 h): 108 ± 34.7 ng·h/mL
